Test results published in ChEMBL document CHEMBL4342513, “Implementation of the CYP Index for the Design of Selective Tryptophan-2,3-dioxygenase Inhibitors” (ACS Med Chem Lett, 2020).
≈ marks a conversion by molar mass, not a printed value.

What was measured:
[1] = Clearance in mouse liver microsomes; type: ADME, Microsome
Outline: (§1)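 Clearance was measured in liver microsome incubations from human, rat and mouse. It is expressed as scaled clearance in mL/min/kg.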

[2] = Clearance in rat liver microsomes; type: ADME, Microsome; outline: as §1
[3] = Clearance in human liver microsomes; type: ADME, Microsome; outline: as §1
[4] = molecular target: Indoleamine 2,3-dioxygenase 1 (Homo sapiens, UniProt P14902); assay: Inhibition of IDO1 in human A172 cells after 24 hrs in presence of IFNgamma by NFK green reagent based assay; type: cell-based
Indoleamine 2,3-dioxygenase 1, sequence (P14902 whole entry): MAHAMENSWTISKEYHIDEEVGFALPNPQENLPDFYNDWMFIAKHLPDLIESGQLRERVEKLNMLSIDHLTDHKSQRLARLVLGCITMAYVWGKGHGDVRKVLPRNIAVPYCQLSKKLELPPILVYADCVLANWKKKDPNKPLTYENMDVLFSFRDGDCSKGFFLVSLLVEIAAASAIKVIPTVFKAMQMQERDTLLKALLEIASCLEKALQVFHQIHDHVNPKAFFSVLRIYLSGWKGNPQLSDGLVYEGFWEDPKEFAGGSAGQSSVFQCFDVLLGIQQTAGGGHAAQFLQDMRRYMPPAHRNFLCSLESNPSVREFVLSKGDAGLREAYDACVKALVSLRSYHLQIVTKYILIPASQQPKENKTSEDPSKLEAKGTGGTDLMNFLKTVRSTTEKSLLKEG

[5] = molecular target: T1, Tryptophan 2,3-dioxygenase (Homo sapiens, UniProt P48775); assay: Inhibition of TDO in human SW48 cells after 24 hrs by NFK green reagent based assay; type: cell-based
T1 sequence (P48775 whole entry): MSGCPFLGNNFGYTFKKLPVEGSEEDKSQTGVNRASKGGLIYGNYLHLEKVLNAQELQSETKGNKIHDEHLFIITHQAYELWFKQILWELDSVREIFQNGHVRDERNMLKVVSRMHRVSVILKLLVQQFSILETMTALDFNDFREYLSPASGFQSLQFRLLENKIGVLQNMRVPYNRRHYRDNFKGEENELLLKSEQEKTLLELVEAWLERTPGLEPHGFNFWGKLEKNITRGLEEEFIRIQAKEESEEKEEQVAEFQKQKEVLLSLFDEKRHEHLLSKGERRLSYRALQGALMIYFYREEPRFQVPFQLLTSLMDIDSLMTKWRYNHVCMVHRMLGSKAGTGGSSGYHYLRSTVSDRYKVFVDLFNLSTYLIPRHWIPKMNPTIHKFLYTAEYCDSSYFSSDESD

Homo sapiens [6] = organism: Homo sapiens; assay: Selectivity index, ratio of EC50 for inhibition of IDO1 in human A172 cells in presence of IFNgamma to EC50 for inhibition of TDO in human SW48 cells; type: cell-based
Homo sapiens [7] = organism: Homo sapiens; assay: Selectivity index, ratio of IC50 for inhibition of CYP3A4 (unknown origin) to EC50 for inhibition of EC50 for inhibition of TDO in human SW48 cells; type: cell-based
Cytochrome P450 3A4 = Cytochrome P450 3A4 (Homo sapiens, UniProt P08684); assay: Inhibition of CYP3A4 (unknown origin); type: ADME
Cytochrome P450 3A4, sequence (P08684 whole entry): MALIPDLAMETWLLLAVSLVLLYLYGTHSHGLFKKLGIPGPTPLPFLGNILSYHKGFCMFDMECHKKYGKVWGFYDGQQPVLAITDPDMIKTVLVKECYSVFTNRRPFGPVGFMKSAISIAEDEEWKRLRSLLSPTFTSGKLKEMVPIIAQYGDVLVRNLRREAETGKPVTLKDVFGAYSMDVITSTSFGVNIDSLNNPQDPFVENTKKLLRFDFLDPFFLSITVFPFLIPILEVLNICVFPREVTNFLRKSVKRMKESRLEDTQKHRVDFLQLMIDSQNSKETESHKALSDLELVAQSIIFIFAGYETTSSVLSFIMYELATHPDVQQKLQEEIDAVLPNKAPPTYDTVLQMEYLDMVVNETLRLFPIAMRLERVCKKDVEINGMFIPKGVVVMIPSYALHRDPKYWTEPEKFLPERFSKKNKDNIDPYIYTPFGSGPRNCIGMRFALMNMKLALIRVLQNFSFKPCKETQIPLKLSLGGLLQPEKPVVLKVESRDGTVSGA

[8] = Kinetic solubility of compound; type: physicochemical; conditions: read-out: Kinetic_solubility
[9] = Clearance in iv dosed mouse plasma; type: ADME, organism-based
Outline: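 Compounds were given to mice as discrete (single-compound) intravenous doses. Plasma clearance (CLp) is expressed in mL/min/kg.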

[10] = Volume of distribution at steady state in mouse; type: ADME, organism-based; conditions: in vivo, read-out: Vdss
[11] = Oral bioavailability in mouse at 1 mg/kg dosed as cassette formulation; type: ADME, organism-based; conditions: in vivo
[12] = Apparent permeability across apical to basolateral side in MDCK cells; type: ADME, cell-based, Canis lupus familiaris; conditions: dog
[13] = Half life in mouse; type: ADME, organism-based; conditions: in vivo
[14] = Unbound clearance in mouse plasma; type: ADME, cell-free
[15] = Protein binding in mouse plasma assessed as unbound fraction; type: ADME, cell-free
[16] = AUC (infinity) in mouse; type: ADME, organism-based; design: time infinity; conditions: in vivo, BLD = below limit of detection
[17] = molecular target: T1, Tryptophan 2,3-dioxygenase; assay: Inhibition of TDO (unknown origin)
[18] = molecular target: T1, Tryptophan 2,3-dioxygenase; assay: Inhibition of recombinant human TDO using L-tryptophan as substrate preincubated for 5 mins followed by substrate addition and measured after 15 mins by RapidFire-Mass spectrometry
[19] = Lipophilicity, log D of compound at pH 7.4; type: physicochemical; conditions: buffer

SMILES | CLhep predicted [1] [mL/min/kg] | CLhep predicted [2] [mL/min/kg] | CLhep predicted [3] [mL/min/kg] | EC50 [4] [nM] | EC50 [5] [nM] | IC50 (Cytochrome P450 3A4) [nM] | logD [19] | Ratio EC50 (Homo sapiens [6]) | Ratio IC50/EC50 (Homo sapiens [7]) | also measured
C[C@H]([C@H](O)c1ccccc1)[C@H]1c2ccccc2-c2cncn21 | – | – | – | – | ≤ 32 | – | – | – | – | –
O[C@H](C[C@H]1c2c(F)cccc2-c2cncn21)[C@H]1CC[C@H](O)CC1 [NAVOXIMOD] | – | – | – | – | – | – | – | – | – | EC50 [17]: 2000 nM
OCCC1c2ccccc2-n2nncc21 (centres undefined) | – | – | – | – | – | – | – | – | – | IC50 [18]: > 25000 nM
c1ccc2c(c1)-c1cncn1[C@H]2C1CCCCC1 | 74 | 45 | 15 | – | – | – | 3.7 | 13 | – | –
OCCn1c2ccccc2n2cnnc12 | – | – | – | – | – | – | – | – | – | IC50 [18]: 17000 nM
OCCC1c2ccccc2-n2cncc21 (centres undefined) | – | – | – | – | – | – | – | – | – | IC50 [18]: 60 nM
CS(=O)(=O)N1CC[C@@H]([C@H]2c3ccccc3-c3cncn32)[C@H](O)C1 | – | – | – | 970 | 87 | > 10000 | 0.7 | 11 | > 120 | –
C[C@H]([C@H](O)C1CCCCC1)[C@H]1c2ccccc2-c2cncn21 | 75 | 42 | 16 | 670 | 62 | – | 3.9 | 11 | – | –
NS(=O)(=O)NCCNc1nonc1C(=NO)Nc1ccc(F)c(Br)c1 [EPACADOSTAT] | – | – | – | – | – | – | – | – | – | IC50 [17]: > 10000 nM
OCCC1c2ccccc2-c2cnsc21 (centres undefined) | – | – | – | – | – | – | – | – | – | IC50 [18]: 7000 nM
O=C1CC(c2c[nH]c3ccc(F)cc23)C(=O)N1 (centres undefined) [PF-06840003] | – | – | – | – | – | – | – | – | – | IC50 [17]: > 10000 nM
OCCC1c2ccccc2-c2cncn21 (centres undefined) | – | – | – | – | – | – | – | – | – | IC50 [18]: 20 nM
CC(C)([C@H](O)c1ncco1)[C@H]1c2ccccc2-c2cncn21 | – | – | – | – | 71 | – | 2.3 | – | < 2 | –
CC(=O)N1CC[C@@H]([C@H]2c3ccccc3-c3cncn32)[C@H](O)C1 | – | – | – | > 25000 | 3000 | – | 1.1 | > 8 | – | –
O[C@@H](C[C@H]1c2ccccc2-c2cncn21)C1CCCCC1 | 80 | 45 | 18 | – | – | – | 2.8 | – | – | –
OCCn1c2ccccc2c2cncn21 | – | – | – | – | – | – | – | – | – | IC50 [18]: 20 nM

The next lines start with results.

CLhep predicted [1] [mL/min/kg] | CLhep predicted [2] [mL/min/kg] | CLhep predicted [3] [mL/min/kg] | EC50 [4] [nM] | EC50 [5] [nM] | IC50 (Cytochrome P450 3A4) [nM] | logD [19] | SMILES | Ratio EC50 (Homo sapiens [6]) | Ratio IC50/EC50 (Homo sapiens [7]) | also measured
75 | 47 | 11 | 240 | – | – | – | O[C@@H]1c2ccccc2CC[C@H]1[C@H]1c2ccccc2-c2cncn21 | – | – | –
46 | 19 | < 3.9 | 13000 | 380 | 3300 | – | Cn1ncc2c1CC[C@@H]([C@H]1c3ccccc3-c3cncn31)[C@@H]2O | 34 | 9 | –
81 | 46 | 6.9 | 1300 | 65 | 2800 | – | CS(=O)(=O)c1ccc2c(c1)CC[C@@H]([C@H]1c3ccccc3-c3cncn31)[C@@H]2O | 20 | 43 | –
45 | 33 | < 3.9 | 4600 | 54 | 8200 | – | O[C@@H]1c2nonc2CC[C@H]1[C@H]1c2ccccc2-c2cncn21 | 85 | 150 | solubility kinetic [8]: 165 µM (≈ 48.6 µg/mL); clearance [9]: 63 mL/min/kg; Vd [10]: 1.1 L/kg; bioavailability [11]: < 5%; Papp A→B [12]: 23 ×10⁻⁶ cm/s; half-life [13]: 12.6 min; CL free [14]: 230 mL/min/kg; fraction unbound [15]: 0.27; AUC [16]: Bld
67 | 46 | 11 | 800 | – | < 100 | – | O[C@@H]1c2ccncc2CC[C@H]1[C@H]1c2ccccc2-c2cncn21 | 17 | < 2 | –
67 | 26 | 7.4 | 2600 | 35 | 3600 | – | NC(=O)c1ccc2c(c1)[C@@H](O)[C@H]([C@H]1c3ccccc3-c3cncn31)CC2 | 74 | 100 | –
79 | 44 | 14 | 690 | 60 | 3300 | – | N#Cc1ccc2c(c1)[C@@H](O)[C@H]([C@H]1c3ccccc3-c3cncn31)CC2 | 12 | 55 | Papp A→B [12]: 1.7 ×10⁻⁶ cm/s
39 | 19 | < 3.9 | 10000 | 130 | 1600 | – | CP(C)(=O)c1ccc2c(c1)[C@@H](O)[C@H]([C@H]1c3ccccc3-c3cncn31)CC2 | 77 | 12 | –
14 | 6.1 | < 3.9 | > 25000 | 7400 | > 10000 | – | O[C@@H]1c2nncn2CC[C@H]1[C@H]1c2ccccc2-c2cncn21 | > 3 | > 1 | –
59 | 27 | 5.9 | 1400 | 36 | – | 1.7 | O[C@@H]1CC[C@H]1[C@H]1c2ccccc2-c2cncn21 | 67 | – | –
59 | 35 | 5 | 2200 | 70 | – | 2.2 | O[C@@H]1CCC[C@H]1[C@H]1c2ccccc2-c2cncn21 | 31 | – | –
64 | 33 | 6.6 | 880 | 39 | 6000 | – | CS(=O)(=O)c1ccc2c(c1)[C@@H](O)[C@H]([C@H]1c3ccccc3-c3cncn31)CC2 | 23 | 150 | –
– | – | – | 20000 | – | – | 1.4 | CN1CC[C@@H]([C@H]2c3ccccc3-c3cncn32)[C@H](O)C1 | 14 | – | –
62 | 37 | 9.7 | 720 | 50 | – | 2.7 | O[C@@H]1CCCC[C@H]1[C@H]1c2ccccc2-c2cncn21 | 14 | – | –
– | – | – | 2900 | – | 650 | 1.5 | O[C@@H]1CCOC[C@H]1[C@H]1c2ccccc2-c2cncn21 | 14 | 3.1 | –
– | – | – | 1600 | 72 | 600 | 1.3 | O[C@@H]1COCC[C@H]1[C@H]1c2ccccc2-c2cncn21 | 22 | 8.3 | –
